Test results as given in ChEMBL document CHEMBL3769341, “Discovery and Characterization of GSK2801, a Selective Chemical Probe for the Bromodomains BAZ2A and BAZ2B” (J Med Chem, 2016).
Activity calls are given as the source filed them. The rule behind the calls is not given here.

Columns and labels:
[1] = target: PH-interacting protein (Homo sapiens) (UniProt Q8WWQ0); assay: Binding affinity to biotinylated PHIP (unknown origin) expressed in Escherichia coli at 0.2 to 1 uM by Biolayer Interferometric analysis
In short: (§1)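 Bromodomains carrying a BirA biotin ligase targeting sequence, coexpressed with BirA in bacteria to give homogeneous in vivo biotin labelling, checked by mass spectrometry. Biotinylated proteins probed by biolayer interferometry with compound at two concentrations, 0.2 and 1.0 μM.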

[2] = target: Peregrin (Homo sapiens) (UniProt P55201); assay: Binding affinity to biotinylated BRPF1 bromodomain-1 (unknown origin) expressed in Escherichia coli at 0.2 to 1 uM by Biolayer Interferometric analysis; in short: as §1
[3] = target: Bromodomain-containing protein 3 (Homo sapiens) (UniProt Q15059); assay: Binding affinity to biotinylated BRD3 bromodomain-1 (unknown origin) expressed in Escherichia coli at 0.2 to 1 uM by Biolayer Interferometric analysis; in short: as §1
Chain of Bromodomain-containing protein 3 (Homo sapiens) (Q15059 2-726 limits assumed): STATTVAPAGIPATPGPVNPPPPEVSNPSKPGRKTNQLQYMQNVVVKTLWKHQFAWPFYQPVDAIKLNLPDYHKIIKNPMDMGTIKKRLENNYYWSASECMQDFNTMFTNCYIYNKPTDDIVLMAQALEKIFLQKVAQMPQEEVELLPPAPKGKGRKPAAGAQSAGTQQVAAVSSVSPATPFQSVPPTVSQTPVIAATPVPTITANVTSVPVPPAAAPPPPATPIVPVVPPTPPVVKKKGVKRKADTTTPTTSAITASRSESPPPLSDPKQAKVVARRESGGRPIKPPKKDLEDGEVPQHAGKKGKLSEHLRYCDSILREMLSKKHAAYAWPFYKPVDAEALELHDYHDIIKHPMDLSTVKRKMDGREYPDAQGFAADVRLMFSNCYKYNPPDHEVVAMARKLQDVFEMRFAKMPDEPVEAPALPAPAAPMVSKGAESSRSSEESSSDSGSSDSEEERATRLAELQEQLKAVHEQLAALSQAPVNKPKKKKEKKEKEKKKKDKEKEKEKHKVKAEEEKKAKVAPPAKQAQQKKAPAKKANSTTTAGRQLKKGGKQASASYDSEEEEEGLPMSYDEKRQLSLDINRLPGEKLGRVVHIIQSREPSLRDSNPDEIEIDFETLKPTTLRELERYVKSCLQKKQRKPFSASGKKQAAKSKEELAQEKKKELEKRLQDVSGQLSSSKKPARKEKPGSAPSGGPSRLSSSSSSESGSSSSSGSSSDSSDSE

[4] = target: ATPase family AAA domain-containing protein 2 (Homo sapiens) (UniProt Q6PL18); assay: Binding affinity to biotinylated ATAD2 (unknown origin) expressed in Escherichia coli at 0.2 to 1 uM by Biolayer Interferometric analysis; in short: as §1
[5] = target: Chromatin remodeling regulator CECR2 (Homo sapiens) (UniProt Q9BXF3); assay: Binding affinity to biotinylated CECR2 (unknown origin) expressed in Escherichia coli at 0.2 to 1 uM by Biolayer Interferometric analysis; in short: as §1
[6] = target: SWI/SNF-related matrix-associated actin-dependent regulator of chromatin subfamily A member 4 (Homo sapiens) (UniProt P51532); assay: Binding affinity to biotinylated SMARCA4 (unknown origin) expressed in Escherichia coli at 0.2 to 1 uM by Biolayer Interferometric analysis; in short: as §1
[7] = target: Bromodomain-containing protein 4 (Homo sapiens) (UniProt O60885); assay: Binding affinity to biotinylated BRD4 bromodomain-2 (unknown origin) expressed in Escherichia coli at 0.2 to 1 uM by Biolayer Interferometric analysis; in short: as §1
[8] = target: Tyrosine-protein kinase BAZ1B (Homo sapiens) (UniProt Q9UIG0); assay: Binding affinity to biotinylated BAZ1B (unknown origin) expressed in Escherichia coli at 0.2 to 1 uM by Biolayer Interferometric analysis; in short: as §1
[9] = target: Histone acetyltransferase KAT2A (Homo sapiens) (UniProt Q92830); assay: Binding affinity to biotinylated GCN5L2 (unknown origin) expressed in Escherichia coli at 0.2 to 1 uM by Biolayer Interferometric analysis; in short: as §1
[10] = target: Bromodomain-containing protein 7 (Homo sapiens) (UniProt Q9NPI1); assay: Binding affinity to biotinylated BRD7 (unknown origin) expressed in Escherichia coli at 0.2 to 1 uM by Biolayer Interferometric analysis; in short: as §1
[11] = target: Nucleosome-remodeling factor subunit BPTF (Homo sapiens) (UniProt Q12830); assay: Binding affinity to biotinylated FALZ (unknown origin) expressed in Escherichia coli at 0.2 to 1 uM by Biolayer Interferometric analysis; in short: as §1
[12] = target: Bromodomain testis-specific protein (Homo sapiens) (UniProt Q58F21); assay: Binding affinity to biotinylated BRDT bromodomain-2 (unknown origin) expressed in Escherichia coli at 0.2 to 1 uM by Biolayer Interferometric analysis; in short: as §1
[13] = target: ATPase family AAA domain-containing protein 2B (Homo sapiens) (UniProt Q9ULI0); assay: Binding affinity to biotinylated KIAA1240 (unknown origin) expressed in Escherichia coli at 0.2 to 1 uM by Biolayer Interferometric analysis; in short: as §1
[14] = target: Bromodomain-containing protein 1 (Homo sapiens) (UniProt O95696); assay: Binding affinity to biotinylated BRD1 (unknown origin) expressed in Escherichia coli at 0.2 to 1 uM by Biolayer Interferometric analysis; in short: as §1
[15] = target: Protein polybromo-1 (Homo sapiens) (UniProt Q86U86); assay: Binding affinity to biotinylated PB1 bromodomain-6 (unknown origin) expressed in Escherichia coli at 0.2 to 1 uM by Biolayer Interferometric analysis; in short: as §1
Chain of Protein polybromo-1 (Homo sapiens) (Q86U86 whole entry): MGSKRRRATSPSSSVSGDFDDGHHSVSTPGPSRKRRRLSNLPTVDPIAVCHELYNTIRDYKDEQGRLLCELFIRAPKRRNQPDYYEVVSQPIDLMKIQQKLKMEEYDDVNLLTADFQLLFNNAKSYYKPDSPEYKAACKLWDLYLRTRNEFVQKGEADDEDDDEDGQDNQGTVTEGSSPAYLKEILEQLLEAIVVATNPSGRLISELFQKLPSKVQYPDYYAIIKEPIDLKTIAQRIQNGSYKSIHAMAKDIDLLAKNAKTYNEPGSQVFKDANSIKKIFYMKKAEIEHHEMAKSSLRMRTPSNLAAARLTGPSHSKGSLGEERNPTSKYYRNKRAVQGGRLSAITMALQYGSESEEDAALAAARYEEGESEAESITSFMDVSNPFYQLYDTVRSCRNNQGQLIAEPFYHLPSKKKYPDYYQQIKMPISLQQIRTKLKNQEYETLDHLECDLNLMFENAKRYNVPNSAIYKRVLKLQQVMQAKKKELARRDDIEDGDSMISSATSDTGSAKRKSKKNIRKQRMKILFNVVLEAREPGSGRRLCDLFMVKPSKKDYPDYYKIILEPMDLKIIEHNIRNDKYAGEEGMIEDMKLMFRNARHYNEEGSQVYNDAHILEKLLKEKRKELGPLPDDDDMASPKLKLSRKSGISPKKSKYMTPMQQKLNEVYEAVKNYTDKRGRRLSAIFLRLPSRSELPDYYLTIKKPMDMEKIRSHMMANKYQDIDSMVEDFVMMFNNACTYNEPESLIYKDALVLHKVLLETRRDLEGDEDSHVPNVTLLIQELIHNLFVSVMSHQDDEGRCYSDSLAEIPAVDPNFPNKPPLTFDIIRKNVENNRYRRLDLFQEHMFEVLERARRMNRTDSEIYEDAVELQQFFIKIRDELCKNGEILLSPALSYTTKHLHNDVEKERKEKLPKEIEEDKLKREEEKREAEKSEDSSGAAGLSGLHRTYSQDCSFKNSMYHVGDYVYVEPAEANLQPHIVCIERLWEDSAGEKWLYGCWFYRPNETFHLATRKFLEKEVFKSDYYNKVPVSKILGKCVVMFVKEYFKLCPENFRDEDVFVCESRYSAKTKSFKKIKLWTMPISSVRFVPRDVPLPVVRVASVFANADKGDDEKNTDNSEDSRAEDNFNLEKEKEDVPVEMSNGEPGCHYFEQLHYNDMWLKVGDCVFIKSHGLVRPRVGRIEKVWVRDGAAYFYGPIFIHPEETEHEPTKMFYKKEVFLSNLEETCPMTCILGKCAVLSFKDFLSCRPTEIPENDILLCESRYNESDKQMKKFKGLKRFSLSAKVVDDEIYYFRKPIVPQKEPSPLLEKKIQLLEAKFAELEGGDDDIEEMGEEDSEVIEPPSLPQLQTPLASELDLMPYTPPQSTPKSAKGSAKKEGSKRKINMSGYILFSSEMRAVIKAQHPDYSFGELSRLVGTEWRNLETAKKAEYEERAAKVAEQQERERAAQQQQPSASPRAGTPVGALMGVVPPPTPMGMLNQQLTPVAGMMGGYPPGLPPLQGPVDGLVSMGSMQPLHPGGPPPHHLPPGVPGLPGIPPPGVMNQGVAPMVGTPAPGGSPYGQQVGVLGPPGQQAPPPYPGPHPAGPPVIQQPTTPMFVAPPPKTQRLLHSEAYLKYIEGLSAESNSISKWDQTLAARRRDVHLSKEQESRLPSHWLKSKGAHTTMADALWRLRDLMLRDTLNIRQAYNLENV

[16] = target: Protein polybromo-1 (Homo sapiens) (UniProt Q86U86); assay: Binding affinity to biotinylated PB1 bromodomain-4 (unknown origin) expressed in Escherichia coli at 0.2 to 1 uM by Biolayer Interferometric analysis; in short: as §1
[17] = target: Histone-lysine N-methyltransferase ASH1L (Homo sapiens) (UniProt Q9NR48); assay: Binding affinity to biotinylated ASH1L bromodomain (unknown origin) expressed in Escherichia coli at 0.2 to 1 uM by Biolayer Interferometric analysis; in short: as §1
[18] = target: Protein polybromo-1 (Homo sapiens) (UniProt Q86U86); assay: Binding affinity to biotinylated PB1 bromodomain-5 (unknown origin) expressed in Escherichia coli at 0.2 to 1 uM by Biolayer Interferometric analysis; in short: as §1
[19] = target: Bromodomain and WD repeat-containing protein 1 (Homo sapiens) (UniProt Q9NSI6); assay: Binding affinity to biotinylated WDR9 (unknown origin) expressed in Escherichia coli at 0.2 to 1 uM by Biolayer Interferometric analysis; in short: as §1
[20] = target: Bromodomain-containing protein 9 (Homo sapiens) (UniProt Q9H8M2); assay: Binding affinity to biotinylated C-terminal Avi/His-TEV-fused BRD9 (unknown origin) expressed in Escherichia coli by isothermal titration calorimetric analysis
[21] = target: Transcription initiation factor TFIID subunit 1 (Homo sapiens) (UniProt P21675); assay: Binding affinity to biotinylated TAF1 bromodomain-2 (unknown origin) expressed in Escherichia coli at 0.2 to 1 uM by Biolayer Interferometric analysis; in short: as §1
Chain of Transcription initiation factor TFIID subunit 1 (Homo sapiens) (P21675 whole entry): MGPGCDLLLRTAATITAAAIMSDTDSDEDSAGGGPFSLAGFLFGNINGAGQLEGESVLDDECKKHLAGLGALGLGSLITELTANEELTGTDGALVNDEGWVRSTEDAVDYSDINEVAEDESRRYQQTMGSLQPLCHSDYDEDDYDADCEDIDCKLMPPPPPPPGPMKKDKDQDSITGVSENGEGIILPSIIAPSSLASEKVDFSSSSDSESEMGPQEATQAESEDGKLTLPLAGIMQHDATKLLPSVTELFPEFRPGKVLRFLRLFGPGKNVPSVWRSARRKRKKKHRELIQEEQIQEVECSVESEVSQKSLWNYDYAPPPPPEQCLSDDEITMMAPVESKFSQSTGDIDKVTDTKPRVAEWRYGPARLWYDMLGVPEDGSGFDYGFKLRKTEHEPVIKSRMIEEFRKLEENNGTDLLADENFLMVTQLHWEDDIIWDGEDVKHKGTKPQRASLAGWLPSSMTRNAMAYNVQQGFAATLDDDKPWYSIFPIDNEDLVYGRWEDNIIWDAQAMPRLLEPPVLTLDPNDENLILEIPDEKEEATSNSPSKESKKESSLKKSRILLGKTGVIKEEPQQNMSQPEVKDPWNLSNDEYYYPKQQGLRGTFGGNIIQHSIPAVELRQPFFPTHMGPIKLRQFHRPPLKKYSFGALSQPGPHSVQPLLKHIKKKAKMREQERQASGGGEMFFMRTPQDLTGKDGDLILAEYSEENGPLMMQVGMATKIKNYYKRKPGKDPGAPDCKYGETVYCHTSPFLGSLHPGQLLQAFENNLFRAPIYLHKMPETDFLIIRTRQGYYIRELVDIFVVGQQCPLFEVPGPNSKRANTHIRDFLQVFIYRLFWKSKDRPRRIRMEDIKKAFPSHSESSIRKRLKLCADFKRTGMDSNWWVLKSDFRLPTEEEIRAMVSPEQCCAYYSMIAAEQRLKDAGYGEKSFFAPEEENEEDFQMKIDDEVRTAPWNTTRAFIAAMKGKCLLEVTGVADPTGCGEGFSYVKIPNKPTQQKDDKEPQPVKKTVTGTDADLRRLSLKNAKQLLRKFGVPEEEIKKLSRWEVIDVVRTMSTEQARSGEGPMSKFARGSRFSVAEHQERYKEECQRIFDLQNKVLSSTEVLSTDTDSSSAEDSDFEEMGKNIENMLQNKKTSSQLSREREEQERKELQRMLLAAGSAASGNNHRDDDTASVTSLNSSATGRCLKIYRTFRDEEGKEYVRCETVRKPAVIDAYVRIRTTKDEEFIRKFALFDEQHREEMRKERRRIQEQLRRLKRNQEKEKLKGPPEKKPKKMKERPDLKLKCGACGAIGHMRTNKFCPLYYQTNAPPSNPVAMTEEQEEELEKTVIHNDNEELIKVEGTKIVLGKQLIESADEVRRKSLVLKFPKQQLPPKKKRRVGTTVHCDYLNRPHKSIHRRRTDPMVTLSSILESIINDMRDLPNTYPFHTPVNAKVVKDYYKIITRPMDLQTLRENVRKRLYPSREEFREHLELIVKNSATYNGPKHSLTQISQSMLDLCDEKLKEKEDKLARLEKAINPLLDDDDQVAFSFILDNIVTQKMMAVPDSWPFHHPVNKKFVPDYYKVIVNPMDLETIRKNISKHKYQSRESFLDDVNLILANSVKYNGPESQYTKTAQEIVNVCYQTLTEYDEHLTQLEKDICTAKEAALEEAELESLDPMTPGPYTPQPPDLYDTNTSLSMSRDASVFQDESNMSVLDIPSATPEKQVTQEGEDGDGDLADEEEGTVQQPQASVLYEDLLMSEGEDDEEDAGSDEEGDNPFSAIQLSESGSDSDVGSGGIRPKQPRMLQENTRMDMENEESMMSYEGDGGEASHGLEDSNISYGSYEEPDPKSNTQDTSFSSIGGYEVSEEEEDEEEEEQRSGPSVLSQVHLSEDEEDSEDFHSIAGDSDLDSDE

[22] = target: Bromodomain-containing protein 2 (Homo sapiens) (UniProt P25440); assay: Binding affinity to biotinylated BRD2 bromodomain-2 (unknown origin) expressed in Escherichia coli at 0.2 to 1 uM by Biolayer Interferometric analysis; in short: as §1
Chain of Bromodomain-containing protein 2 (Homo sapiens) (P25440 whole entry, looked up): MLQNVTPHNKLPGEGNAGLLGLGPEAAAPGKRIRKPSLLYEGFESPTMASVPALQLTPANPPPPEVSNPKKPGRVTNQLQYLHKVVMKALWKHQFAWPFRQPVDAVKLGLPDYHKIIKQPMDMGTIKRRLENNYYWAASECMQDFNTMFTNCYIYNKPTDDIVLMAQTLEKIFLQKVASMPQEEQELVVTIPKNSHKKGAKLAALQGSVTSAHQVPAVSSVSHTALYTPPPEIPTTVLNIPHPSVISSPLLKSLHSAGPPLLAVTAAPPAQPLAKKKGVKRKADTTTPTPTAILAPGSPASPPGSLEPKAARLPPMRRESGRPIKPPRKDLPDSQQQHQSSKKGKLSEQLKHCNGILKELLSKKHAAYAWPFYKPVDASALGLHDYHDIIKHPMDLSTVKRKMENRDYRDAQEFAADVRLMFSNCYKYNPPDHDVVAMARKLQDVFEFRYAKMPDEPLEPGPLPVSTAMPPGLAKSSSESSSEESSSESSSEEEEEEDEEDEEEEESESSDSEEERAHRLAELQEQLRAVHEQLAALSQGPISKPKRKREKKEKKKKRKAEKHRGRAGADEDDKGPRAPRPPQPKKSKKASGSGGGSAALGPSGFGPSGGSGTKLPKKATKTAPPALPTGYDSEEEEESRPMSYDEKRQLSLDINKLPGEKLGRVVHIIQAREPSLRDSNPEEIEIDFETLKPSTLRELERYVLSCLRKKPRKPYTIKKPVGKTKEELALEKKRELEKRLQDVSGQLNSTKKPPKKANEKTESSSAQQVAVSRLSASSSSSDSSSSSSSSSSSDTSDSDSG

[23] = target: Transcription initiation factor TFIID subunit 1-like (Homo sapiens) (UniProt Q8IZX4); assay: Binding affinity to biotinylated TAF1L bromodomain-1 (unknown origin) expressed in Escherichia coli at 0.2 to 1 uM by Biolayer Interferometric analysis; in short: as §1
[24] = target: Bromodomain and WD repeat-containing protein 3 (Homo sapiens) (UniProt Q6RI45); assay: Binding affinity to biotinylated BRWD3 bromodomain-2 (unknown origin) expressed in Escherichia coli at 0.2 to 1 uM by Biolayer Interferometric analysis; in short: as §1
[25] = target: Protein polybromo-1 (Homo sapiens) (UniProt Q86U86); assay: Binding affinity to biotinylated PB1 bromodomain-1 (unknown origin) expressed in Escherichia coli at 0.2 to 1 uM by Biolayer Interferometric analysis; in short: as §1
[26] = target: Bromodomain-containing protein 3 (Homo sapiens) (UniProt Q15059); assay: Binding affinity to biotinylated BRD3 bromodomain-2 (unknown origin) expressed in Escherichia coli at 0.2 to 1 uM by Biolayer Interferometric analysis; in short: as §1
[27] = target: Bromodomain-containing protein 4 (Homo sapiens) (UniProt O60885); assay: Binding affinity to biotinylated BRD4 bromodomain-1 (unknown origin) expressed in Escherichia coli at 0.2 to 1 uM by Biolayer Interferometric analysis; in short: as §1
[28] = target: Transcription intermediary factor 1-alpha (Homo sapiens) (UniProt O15164); assay: Binding affinity to biotinylated TIF1 bromodomain-1 (unknown origin) expressed in Escherichia coli at 0.2 to 1 uM by Biolayer Interferometric analysis; in short: as §1
[29] = target: Histone acetyltransferase p300 (Homo sapiens) (UniProt Q09472); assay: Binding affinity to biotinylated EP300 (unknown origin) expressed in Escherichia coli at 0.2 to 1 uM by Biolayer Interferometric analysis; in short: as §1
[30] = target: Histone acetyltransferase KAT2B (Homo sapiens) (UniProt Q92831); assay: Binding affinity to biotinylated PCAF (unknown origin) expressed in Escherichia coli at 0.2 to 1 uM by Biolayer Interferometric analysis; in short: as §1
[31] = target: Transcription intermediary factor 1-beta (Homo sapiens) (UniProt Q13263); assay: Binding affinity to biotinylated TRIM28 (unknown origin) expressed in Escherichia coli at 0.2 to 1 uM by Biolayer Interferometric analysis; in short: as §1
[32] = target: Bromodomain-containing protein 2 (Homo sapiens) (UniProt P25440); assay: Binding affinity to biotinylated BRD2 bromodomain-1 (unknown origin) expressed in Escherichia coli at 0.2 to 1 uM by Biolayer Interferometric analysis; in short: as §1
[33] = target: Protein polybromo-1 (Homo sapiens) (UniProt Q86U86); assay: Binding affinity to biotinylated PB1 bromodomain-2 (unknown origin) expressed in Escherichia coli at 0.2 to 1 uM by Biolayer Interferometric analysis; in short: as §1
[34] = target: Bromodomain testis-specific protein (Homo sapiens) (UniProt Q58F21); assay: Binding affinity to biotinylated BRDT bromodomain-1 (unknown origin) expressed in Escherichia coli at 0.2 to 1 uM by Biolayer Interferometric analysis; in short: as §1
[35] = target: Transcription initiation factor TFIID subunit 1 (Homo sapiens) (UniProt P21675); assay: Binding affinity to biotinylated TAF1 bromodomain-1 (unknown origin) expressed in Escherichia coli at 0.2 to 1 uM by Biolayer Interferometric analysis; in short: as §1
[36] = target: SWI/SNF-related matrix-associated actin-dependent regulator of chromatin subfamily A member 2 (Homo sapiens) (UniProt P51531); assay: Binding affinity to biotinylated SMARCA2 (unknown origin) expressed in Escherichia coli at 0.2 to 1 uM by Biolayer Interferometric analysis; in short: as §1
[37] = target: Nuclear body protein SP140 (Homo sapiens) (UniProt Q13342); assay: Binding affinity to biotinylated SP140 (unknown origin) expressed in Escherichia coli at 0.2 to 1 uM by Biolayer Interferometric analysis; in short: as §1
[38] = target: CREB-binding protein (Homo sapiens) (UniProt Q92793); assay: Binding affinity to biotinylated CREBBP (unknown origin) expressed in Escherichia coli at 0.2 to 1 uM by Biolayer Interferometric analysis; in short: as §1
[39] = target: Bromodomain adjacent to zinc finger domain protein 2B (Homo sapiens) (UniProt Q9UIF8); assay: Binding affinity to biotinylated C-terminal Avi/His-TEV-tagged BAZ2B (unknown origin) expressed in Escherichia coli at 0.2 to 1 uM by Biolayer Interferometric analysis; in short: as §1
[40] = target: Transcription initiation factor TFIID subunit 1-like (Homo sapiens) (UniProt Q8IZX4); assay: Binding affinity to biotinylated TAF1L bromodomain-2 (unknown origin) expressed in Escherichia coli at 0.2 to 1 uM by Biolayer Interferometric analysis; in short: as §1

Activity [1]	Activity [2]	Activity [3]	Activity [4]	Activity [5]	Activity [6]	Activity [7]	Activity [8]	Activity [9]	Activity [10]	Activity [11]	Activity [12]	Activity [13]	Activity [14]	Activity [15]	Activity [16]	Activity [17]	Activity [18]	Activity [19]	Activity [21]	Structure (SMILES)	other results
inactive	inactive	inactive	inactive	inactive	inactive	inactive	inactive	inactive	inactive	inactive	inactive	inactive	inactive	inactive	inactive	inactive	inactive	inactive	inactive	CCCOc1ccn2c(C(C)=O)cc(-c3ccccc3S(C)(=O)=O)c2c1	Kb [20]: 0.826 ×10⁶ /M; Activity [22]: inactive; Activity [23]: inactive; Activity [24]: inactive; Activity [25]: inactive; Activity [26]: inactive; Activity [27]: inactive; Activity [28]: inactive; Activity [29]: inactive; Activity [30]: inactive; Activity [31]: inactive; Activity [32]: inactive; Activity [33]: inactive; Activity [34]: inactive; Activity [35]: inactive; Activity [36]: inactive; Activity [37]: inactive; Activity [38]: inactive
inactive	inactive	inactive	inactive	inactive	inactive	inactive	inactive	inactive	inactive	inactive	inactive	inactive	inactive	inactive	inactive	inactive	inactive	inactive	inactive	CCCOc1ccn2c(C(C)=O)cc(-c3cccc(OC)c3)c2c1	Activity [39]: inactive; Activity [22]: inactive; Activity [23]: inactive; Activity [24]: inactive; Activity [25]: inactive; Activity [26]: inactive; Activity [27]: inactive; Activity [28]: inactive; Activity [29]: inactive; Activity [40]: inactive; Activity [30]: inactive; Activity [31]: inactive; Activity [32]: inactive; Activity [33]: inactive; Activity [34]: inactive; Activity [35]: inactive; Activity [36]: inactive; Activity [37]: inactive; Activity [38]: inactive
